From ChEMBL document CHEMBL1128674, “Evaluation of physicochemical parameters important to the oral bioavailability of peptide-like compounds: implications for the synthesis of renin inhibitors” (J Med Chem, 1995)

Experiments:
[1] = Partition coefficient (logP); format: physicochemical; details: octanol/water
In short: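 Log P obtained by a correlation method at pH 6.5.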

[2] = Acid dissociation constant of the compound; format: ADME

Row | Compound | logP [1] | pKa [2]
1 | CC(C)C[C@H](O)[C@H](O)[C@@H](N)CC1CCCCC1 | 1.86 | 
2 | CC(C)C[C@H](O)[C@H](O)[C@H](CC1CCCCC1)NC(=O)[C@H](Cc1csc(N)n1)NC(=O)[C@H](Cc1ccccc1)NS(=O)(=O)N1CCN(C(=O)CCC(=O)O)CC1 | 2.03 | 5.9
3 | CC(C)C[C@H](O)[C@H](O)[C@H](CC1CCCCC1)NC(=O)C[C@@H](NC(=O)OC(C)(C)C)C(=O)O | 2.06 | 4.7
4 | CC(C)C[C@H](O)[C@H](O)[C@H](CC1CCCCC1)NC(=O)[C@H](Cc1csc(N)n1)NC(=O)[C@H](Cc1ccccc1)NS(=O)(=O)N1CCOCC1 | 3.01 | 
5 | CCCC[C@H](NC(=O)[C@H](Cc1ccccc1)n1cccc1)C(=O)N[C@@H](CC1CCCCC1)[C@@H](O)[C@@H](O)CC(C)C | 4.9 | 

Next, values leading:

Row | logP [1] | pKa [2] | Compound
6 | 1.52 | 7.5 | CC(C)C[C@H](O)[C@H](O)[C@H](CC1CCCCC1)NC(=O)CN
7 | 3.61 |  | CC(C)C[C@H](O)[C@H](O)[C@H](CC1CCCCC1)NC(=O)/C=C/c1ccccc1
8 | 4.66 |  | CC(C)C[C@H](O)[C@H](O)[C@H](CC1CCCCC1)NC(=O)CCCCCc1ccccc1
